Screening data (PubChem BioAssay)
FAK inh – FAK kinase inhibitors, primary screen, biochemical; AID 727, 2007; 97,000 tested, 0.84% active; inhibition, %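 (tested at 7 µM)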; biochemical FAK kinase activity assay; in the data active means inhibition above about 19%;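 further: 0% = DMSO and 100% = reference compound high control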
Rev-RRE block – HIV-1 Rev-RRE binding inhibitors, primary screen, biochemical, FRET, protein-RNA interaction; P05866; Rev peptide-RRE RNA binding; inhibition, % at 8 µM; 97,000 tested, 0.79% active; AID 704, 2007;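 active means inhibition above the screen-wide mean plus 3 SD, cut at about 35% in these data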;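 further: 0% = median DMSO wells and 100% = median Neomycin B control wells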
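Assay system: Labelled RRE RNA duplex and labelled Rev peptide | Times: 5 min preincubation and 15 min binding, 25 °C | Detection: FRET, ex 480 nm, em 540 and 671 nm | Evaluation: % inhibition of FRET ratio versus controls | Benchmarks: DMSO wells as 0% and neomycin B wells as 100% inhibition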
PLK1 PBD inh – Plk1 polo box domain binding inhibitors, primary screen, biochemical, fluorescence polarization; Serine/threonine-protein kinase PLK1 (Homo sapiens), P53350; AID 693, 2007; 97,000 tested, 0.13% active; inhibition, %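 (tested at about 20 µM)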; Plk1 PBD phosphopeptide binding; in the data active means inhibition above about 34%, passing the limit was not always enough
Target sequence (P53350 whole entry, looked up, the tested form may be a part): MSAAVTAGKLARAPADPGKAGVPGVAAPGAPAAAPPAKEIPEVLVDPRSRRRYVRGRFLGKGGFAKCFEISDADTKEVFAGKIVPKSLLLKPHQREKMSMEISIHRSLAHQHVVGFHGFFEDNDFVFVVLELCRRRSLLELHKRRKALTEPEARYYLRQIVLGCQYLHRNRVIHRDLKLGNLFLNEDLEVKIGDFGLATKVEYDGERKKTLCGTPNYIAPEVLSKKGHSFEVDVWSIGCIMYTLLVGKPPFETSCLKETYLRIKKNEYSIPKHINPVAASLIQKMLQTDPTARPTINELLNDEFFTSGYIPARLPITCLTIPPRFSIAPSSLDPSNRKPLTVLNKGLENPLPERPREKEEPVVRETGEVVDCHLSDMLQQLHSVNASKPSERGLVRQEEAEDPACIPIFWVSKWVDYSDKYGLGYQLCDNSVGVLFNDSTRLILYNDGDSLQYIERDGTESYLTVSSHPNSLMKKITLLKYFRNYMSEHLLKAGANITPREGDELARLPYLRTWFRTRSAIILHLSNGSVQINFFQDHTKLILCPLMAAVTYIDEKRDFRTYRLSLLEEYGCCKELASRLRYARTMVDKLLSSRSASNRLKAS
EphB4 ephrin blk – EphB4-ephrin-B2 interaction antagonists, primary screen, biochemical, TNYL-RAW peptide probe, fluorescence polarization; Ephrin type-B receptor 4 (Homo sapiens), P54760; EphB4 LBD / TNYL-RAW-Alexa532 peptide; inhibition, % at 7 µM; 97,000 tested, 0.15% active; AID 720, 2007;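 active means inhibition above the screen-wide mean inhibition plus 3 SD, cut at about 15% in these data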;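 further: 0% = DMSO wells and 100% = excess unlabeled TNYL-RAW peptide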
PLK1 inh – human PLK1 kinase inhibitors, primary screen, biochemical, TR-FRET; AID 619, 2007; 97,000 tested, 0.53% active; Serine/threonine-protein kinase PLK1 (Homo sapiens), P53350; recombinant PLK1 kinase, TR-FRET peptide phosphorylation; inhibition, % at 10 µM;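 active means inhibition of 50% or more in the single-concentration screen; inactive means inhibition below 50%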;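 further: 0% = DMSO max control and 100% = H-89 dihydrochloride min control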
Cav3 T inh – Cav3.2 calcium influx blockers – cell-based, Fluo-4 calcium fluorescence, FDSS, MLSMR library, primary screen. AID 449739, 2010. Cav3.2-expressing cells; hits give low values. Voltage-dependent T-type calcium channel subunit alpha-1H (Homo sapiens), O95180. B-score at 10 µM. 100,000 tested, 4% active;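 active means single-dose well whose peak fluorescence ratio is a statistical outlier from its plate by either plate-standardised score or position-corrected B-score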
Numbers without * were called inactive; / = no result given; [ ] = another dose, or the depositor's remark. Rows were chosen to be rich in hits. Some 5.3% of all compounds tested hit in one or more screens of this group.

SMILES	FAK inh	Rev-RRE block	PLK1 PBD inh	EphB4 ephrin blk	PLK1 inh	Cav3 T inh
Cc1cc2c(=O)n(Cc3ccco3)c(SCC(=O)c3ccc(Cl)s3)nc2s1	5	7	-6	8	-17	-4.7*
CCCOc1cccc(C(=O)Nc2cc(NC(=O)c3ccco3)ccc2OC)c1	-7	4	-15	4	-13	-6.4*
COc1ccc(-n2c(Cc3cccn3C)nnc2SCC(=O)Nc2ccc(C)c(Cl)c2)cc1	/	/	/	/	/	-4.2*
Cc1c(Cl)cccc1Nc1nc(N)nc(CN2CCc3ccccc3C2)n1	-1	14	-17	-2	-1	-4*
COC(=O)c1cc(OC)c(OC)cc1NC(=O)CSc1ccccc1	-4	-4	25	-1	-2	-3.2
CC(C)Nc1ncnc2c1cnn2-c1ccccc1	3	2	9	-6	-6	0.14
Cc1ccc(-n2nnnc2-c2cnc(N3CCCC3)nc2C(F)(F)F)cc1	7	-2	-13	5	-5	-4.5*
O=C(CCN1C(=O)c2ccccc2C1=O)N1CCN(Cc2ccccc2)CC1	-2	4	-14	0	-11	1.4
COc1ccc(-n2c(N)c(C(=O)NCC3CCCO3)c3nc4ccccc4nc32)c(OC)c1 (centres undefined)	5	9	6	1	-13	-8*
O=C(CSCC(=O)N1CCCCC1)Nc1nc(-c2ccc(Cl)s2)cs1	4	6	-22	10	-11	-5.2*
COc1ccc(-c2nnc(SCC(=O)N(Cc3ccccc3)C(C)(C)C)o2)cc1OC	-4	-1	-20	4	-2	-7.1*
CC(C)CC(=O)Nc1nc(=S)ss1	-1	1	3	-2	-8	-5.6*
CCCN1C=CC(=C/C=C(\C#N)C(=O)OCC)C=C1	4	136*[fluorescence artefact?]	-206	5	-32	-3
COc1ccc(/C=N/NC(=O)c2cc(-c3ccc(C)cc3C)nc3ccccc23)cc1COC(C)=O	-11	3	-13	-4	-8	/
CCCCSC(=S)N(C)C1CCS(=O)(=O)C1 (centres undefined)	-9	3	15	-4	1	0.45
Cc1ccc(CONC(=O)/N=C/N(C)C)cc1	-2	6	15	0	-10	0.68
CN(C)c1nccc(N(Cc2ccccc2)Cc2ccccc2)c1C#N	0	3	-17	5	-7	-5.7*
CC(C)c1ccc(N(CC(=O)NCCSC(C)(C)C)S(C)(=O)=O)cc1	1	-7	-15	4	-5	-0.041
Cc1ccc(C2=CC(c3ccc(C)cc3)n3ncnc3N2)cc1 (centres undefined)	/	/	/	/	/	-0.62
O=C(COc1ncnc2scc(-c3ccc(Cl)cc3)c12)NCc1ccco1	4	2	6	-3	24	-2.2
N#Cc1sc2nc(-c3ccccc3)cc(-c3ccco3)c2c1N	12	37*	-23	1	-3	-0.63
CCC(C)(C)n1nnnc1C(c1ccncc1)N1CCN(c2cccc(OC)c2)CC1 (centres undefined)	-1	1	-23	-5	0	/
COc1ccccc1N1CCN(C(c2ccccc2)c2nnnn2CCc2ccccc2)CC1 (centres undefined)	3	10	-9	0	-15	-3.7
COC1(OC)C=CC(=O)C=C1NC(=O)c1ccccc1OC(C)=O	/	/	/	/	/	0.74
CC(O)[C@H]1CNC(=O)C(=O)N1CC(C)(C)C (some centres undefined)	/	/	/	/	/	1.2
SMILES	FAK inh	Rev-RRE block	PLK1 PBD inh	EphB4 ephrin blk	PLK1 inh	Cav3 T inh
COc1ccc(S(=O)(=O)N2CCC(C(=O)N3CCc4ccccc4C3)CC2)cc1C	4	5	-12	3	-2	-5*
CCN(CC)S(=O)(=O)c1cccc(-c2nnc(SCCOc3ccccc3C)o2)c1	/	/	/	/	/	-4.7*
COc1ccc(OCC(=O)N2CCN(c3cccc(Cl)c3)CC2)cc1	-1	13	3	-2	-35	-4.5*
N#Cc1c(NC(=O)CSc2nnc(-c3ccccc3O)n2-c2ccccc2)sc2c1CCCC2	-2	9	-11	-9	-14	-4.8*
NNC(=O)c1ccccc1CO	/	/	/	/	/	-1.7
N#CC1=C(N)S[C@@H](C(=O)c2ccc(F)cc2)[C@@H]1c1cccs1	1	12	14	-3	-2	-4.7*
O=C(Nc1nccs1)C1CCCN1S(=O)(=O)c1ccc(Cl)cc1 (centres undefined)	-3	-5	-5	0	-4	0.21
C=CCn1c(SCc2c(C)noc2C)nnc1C1COc2ccccc2O1 (centres undefined)	4	6	16	12	-6	-4.9*
CCCCn1c(-c2ccccc2)cnc1SCC(=O)NCCc1ccc(OC)c(OC)c1	0	0	-8	-5	-4	-4.5*
CC(C)(C)[C@H]1C=C(C(=O)N2CCN(Cc3ccc4c(c3)OCO4)CC2)O[C@@H](OCc2ccc(CO)cc2)C1	/	/	/	/	/	-2.6
CCOC(=O)N1CCC(n2c(SCC(=O)N3CCC(C)CC3)nc3ccccc3c2=O)CC1	-5	4	-26	5	-4	-4.2
CCN(CC)c1nc2ccccc2nc1C(C#N)C(=O)NCCCOC (centres undefined)	3	31	10	-5	0	-2.5
CC(=O)C1=C(C)NC(SCC(=O)c2ccc(C)cc2)=C(C#N)C1c1ccco1 (centres undefined)	6	15	6	12	-12	-5*
CNC(=O)CC(C(=O)O)c1ccc(OC(C)C)cc1 (centres undefined)	-2	-2	3	-5	-10	0.15
CCC(C)(C)n1nnnc1C(c1cccnc1)N1CCN(c2cccc(C(F)(F)F)c2)CC1 (centres undefined)	1	3	-16	1	-7	-5.1*
C/C(=N/OC(=O)c1c(F)cccc1F)c1nccs1	-2	2	13	-7	-17	-4.7*
Cc1ccc(N2C(=O)C(O)(C(F)(F)F)C3=C2CC(C)(C)CC3=O)cc1C (centres undefined)	-5	-4	3	16*	-7	0.22
CCOC(=O)CSc1nc2ccsc2c(=O)n1C1CCN(C(=O)OCC)CC1	-1	5	0	-2	9	-0.81
Cc1onc(-c2ccccc2Cl)c1C(=O)Nc1ccc(F)c(F)c1	6	8	-27	3	3	-4.1*
